Laboratory results taken from ChEMBL document CHEMBL1133733, “Anilides of (R)-trifluoro-2-hydroxy-2-methylpropionic acid as inhibitors of pyruvate dehydrogenase kinase” (J Med Chem, 2000).
The source made the active and inactive calls. No cut-off for these calls is given here.

Tests used:
[1] = biological target: T1, Pyruvate dehydrogenase kinase (Rattus norvegicus) (UniProt Q63065+A6IPZ9+Q64536+O54937); assay: In vivo percent of control lactate in 24 hr fasted rats at 100 umol/kg oral dose; type: functional, organism-based
In short: (§1)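 Normal Sprague–Dawley rats, n = 6/group, fasted 24 h, then dosed orally (μmol/kg); blood lactate sampled at 2, 2.5 or 5 h postdose and expressed as percent of control; significance p < 0.05.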

[2] = biological target: T1, Pyruvate dehydrogenase kinase (Rattus norvegicus); assay: In vivo percent of control lactate in 24 hr fasted rats at 30 uM/kg oral dose; type: functional, organism-based; conditions: 30 umol/kg; in short: as §1
[3] = species on record: Homo sapiens; assay: Effective concentration in human fibroblasts for increased oxidation of lactate; type: functional, organism-based
In short: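 Human fibroblasts incubated with [14C]lactate; PDH complex activation read as conversion of [14C]lactate to 14CO2 (modified Ofenstein assay); EC50 (μM ± standard error).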

[4] = biological target: Pyruvate dehydrogenase kinase (Homo sapiens) (UniProt Q15119+Q15120+Q16654+Q15118); assay: In vitro inhibition of pyruvate dehydrogenase kinase (PDHK) in primary enzymatic assay; Inactive; type: protein assay; conditions: Sus scrofa
In short: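 Primary high-throughput enzymatic assay of PDH kinase inhibition using commercial porcine PDH complex; IC50 reported as μM ± standard error.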

[5] = biological target: T1, Pyruvate dehydrogenase kinase (Rattus norvegicus); assay: In vivo percent of control lactate in 24 hr fasted rats at 100 umol/kg oral dose after 5 hours; type: functional, organism-based; in short: as §1
[6] = biological target: T1, Pyruvate dehydrogenase kinase (Rattus norvegicus); assay: In vivo percent of control lactate in 24 hr fasted rats at 10 uM/kg oral dose after 2.5 hours; type: functional, organism-based; in short: as §1
[7] = biological target: T1, Pyruvate dehydrogenase kinase (Rattus norvegicus); assay: In vivo percent of control lactate in 24 hr fasted rats at 100 umol/kg oral dose after 2.5 hours; type: functional, organism-based; in short: as §1
[8] = biological target: T1, Pyruvate dehydrogenase kinase (Rattus norvegicus); assay: In vivo percent of control lactate in 24 hr fasted rats at 30 uM/kg oral dose after 2.5 hours; type: functional, organism-based; in short: as §1
[9] = biological target: T1, Pyruvate dehydrogenase kinase (Rattus norvegicus); assay: In vivo percent of control lactate in 24 hr fasted rats at 30 uM/kg oral dose after 5 hours; type: functional, organism-based; in short: as §1
[10] = biological target: T1, Pyruvate dehydrogenase kinase (Rattus norvegicus); assay: In vivo percent of control lactate in 24 hr fasted rats at 250 umol/kg oral dose; type: functional, organism-based; in short: as §1
[11] = biological target: T1, Pyruvate dehydrogenase kinase (Rattus norvegicus); assay: In vivo percent of control lactate in 24 hr fasted rats at 300 umol/kg oral dose after 2.5 hours; type: functional, organism-based; in short: as §1
[12] = biological target: T1, Pyruvate dehydrogenase kinase (Rattus norvegicus); assay: In vivo percent of control lactate in 24 hr fasted rats at 300 umol/kg oral dose after 5 hours; type: functional, organism-based; in short: as §1
[13] = Area Under Curve after oral dosing of 100 uM/Kg; type: ADME
In short: (§2)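 Plasma levels of parent drug profiled in rats after a single oral dose; t1/2, AUC (0–8 h), Tmax and Cmax derived from the plasma concentration–time profile.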

[14] = Half-life after oral administration (100 uM/Kg); type: ADME, organism-based; conditions: in vivo; in short: as §2
[15] = Cmax after oral dosing of 100 umol/Kg; type: ADME, organism-based; parameters: dose 100 umol/Kg, route oral; conditions: in vivo; in short: as §2
[16] = Tmax after oral dosing of 100 uM/Kg; type: ADME, organism-based; conditions: in vivo; in short: as §2

## C[C@@](O)(C(=O)Nc1ccc(C(=O)N[C@@H](Cc2ccccc2)C(=O)[O-])cc1Cl)C(F)(F)F.[Na+]
[1]
  Control: 115%

## CC(C)[C@@H](C(=O)[O-])N(C)C(=O)c1ccc(NC(=O)[C@@](C)(O)C(F)(F)F)c(Cl)c1.[Na+]
[2]
  Control: 87%

## C[C@@H](C(=O)[O-])N(C)C(=O)c1ccc(NC(=O)[C@@](C)(O)C(F)(F)F)c(Cl)c1.[Na+]
[2]
  Control: 94%

## CC(O)(C(=O)Nc1cccc(C(=O)c2ccccc2)c1Cl)C(F)(F)F (stereo unspecified)
[3]
  EC50: 11 µM

## CC(O)(C(=O)Nc1cc(C(=O)O)ccc1Cl)C(F)(F)F (stereo unspecified)
[4]
  NA: inactive

## CC(O)(C(=O)Nc1ccccc1Cl)C(F)(F)F (stereo unspecified)
[3]
  EC50: 5.4 µM

## CC(C)CNS(=O)(=O)c1ccc(NC(=O)[C@@](C)(O)C(F)(F)F)c(Cl)c1
[5]
  Control: 60%
[6]
  Control: 100%
[7]
  Control: 69%
[8]
  Control: 83%

## CC(O)(C(=O)Nc1cc(C(=O)N2CCCCC2)ccc1Cl)C(F)(F)F (stereo unspecified)
[4]
  NA: inactive

## C=CCNS(=O)(=O)c1ccc(NC(=O)[C@@](C)(O)C(F)(F)F)c(Cl)c1
[5]
  Control: 62%
[7]
  Control: 76%

## C[C@@](O)(C(=O)Nc1ccc(S(=O)(=O)NCc2ccccn2)cc1Cl)C(F)(F)F
[5]
  Control: 84%
[7]
  Control: 64%

## COC(=O)[C@H](Cc1c[nH]c2ccccc12)N(C)C(=O)c1ccc(NC(=O)[C@@](C)(O)C(F)(F)F)c(Cl)c1
[2]
  Control: 102%

## C[C@@](O)(C(=O)Nc1ccc(S(=O)(=O)NCCCN2CCCC2=O)cc1Cl)C(F)(F)F
[9]
  Control: 66%
[5]
  Control: 52%
[7]
  Control: 51%
[8]
  Control: 87%

## C[C@@](O)(C(=O)Nc1ccc(S(=O)(=O)NCCc2ccc(F)cc2)cc1Cl)C(F)(F)F
[5]
  Control: 69%
[7]
  Control: 124%

## CC(O)(C(=O)Nc1ccccc1-c1ccccc1)C(F)(F)F (stereo unspecified)
[4]
  NA: inactive

## C[C@@](O)(C(=O)Nc1ccc(C(=O)NCCCO)cc1Cl)C(F)(F)F
[1]
  Control: 88%

## CC(O)(C(=O)Nc1ccc(C#N)cc1Cl)C(F)(F)F (stereo unspecified)
[10]
  Control: 78%

## CCCCCCNC(=O)c1ccc(Cl)c(NC(=O)C(C)(O)C(F)(F)F)c1 (stereo unspecified)
[4]
  NA: inactive

## CC(O)(C(=O)Nc1cc(C(=O)c2ccccc2)ccc1Cl)C(F)(F)F (stereo unspecified)
[4]
  NA: inactive

## CCOCCCNS(=O)(=O)c1ccc(NC(=O)[C@@](C)(O)C(F)(F)F)c(Cl)c1
[5]
  Control: 70%
[7]
  Control: 72%

## C[C@@](O)(C(=O)Nc1ccc(S(=O)(=O)NCCN2CCOCC2)cc1Cl)C(F)(F)F
[5]
  Control: 84%
[7]
  Control: 71%

## C[C@@](O)(C(=O)Nc1ccc(C(=O)O)cc1Cl)C(F)(F)F
[3]
  EC50: 1.4 µM

## C[C@@](O)(C(=O)Nc1ccc(C(=O)N2CCN(c3ccccn3)CC2)cc1Cl)C(F)(F)F
[1]
  Control: 63%

## C[C@@](O)(C(=O)Nc1ccc(C(=O)NCCCCCC(=O)[O-])cc1Cl)C(F)(F)F.[Na+]
[1]
  Control: 94%

## C[C@@](O)(C(=O)Nc1ccc(S(=O)(=O)N2CCC(N)C2)cc1Cl)C(F)(F)F (stereo partly specified)
[5]
  Control: 70%
[7]
  Control: 82%

## C[C@@](O)(C(=O)Nc1ccc(S(=O)(=O)N2CCNCC2)cc1Cl)C(F)(F)F
[11]
  Control: 77%

## CC(C)CNS(=O)(=O)c1ccc(NC(=O)C(C)(C)O)c(Cl)c1
[12]
  Control: 76%
[5]
  Control: 95%
[7]
  Control: 101%
[11]
  Control: 69%

## Cc1cccc(C)c1NC(=O)C(C)(O)C(F)(F)F (stereo unspecified)
[4]
  NA: inactive

## C[C@@](O)(C(=O)Nc1ccc(C(=O)N[C@@H](Cc2ccc(-c3ccccc3)cc2)C(=O)O)cc1Cl)C(F)(F)F
[2]
  Control: 101%

## CC(O)(C(=O)Nc1cccc(C(=O)O)c1Cl)C(F)(F)F (stereo unspecified)
[13]
  AUC: 143 µM·h
[14]
  half-life: 4.6 h
[15]
  Cmax: 87.3 µM
[16]
  Tmax: 0.5 h

## CCCCCCNC(=O)c1ccc(NC(=O)C(C)(O)C(F)(F)F)c(Cl)c1 (stereo unspecified)
[3]
  EC50: 5.5 µM

## CC(=O)c1ccccc1NC(=O)C(C)(O)C(F)(F)F (stereo unspecified)
[3]
  EC50: 14 µM

## CC(O)(C(=O)Nc1cccc(C(F)(F)F)c1)C(F)(F)F (stereo unspecified)
[4]
  NA: inactive

## CC(O)(C(=O)Nc1ccc(C(=O)N2CCCCC2)cc1Cl)C(F)(F)F (stereo unspecified)
[3]
  EC50: 0.71 µM

## COc1ccc(NC(=O)C(C)(O)C(F)(F)F)cc1 (stereo unspecified)
[3]
  EC50: 43.1 µM

## CN(CCCO)C(=O)c1ccc(NC(=O)[C@@](C)(O)C(F)(F)F)c(Cl)c1
[2]
  Control: 114%

## COC(=O)c1ccc(Cl)c(NC(=O)C(C)(O)C(F)(F)F)c1 (stereo unspecified)
[4]
  NA: inactive

## C[C@@](O)(C(=O)Nc1ccc(C(=O)N[C@@H](CCc2ccccc2)C(=O)O)cc1Cl)C(F)(F)F
[2]
  Control: 97%

## CC(O)(C(=O)Nc1ccc(C(=O)c2ccccc2)cc1Cl)C(F)(F)F (stereo unspecified)
[3]
  EC50: 30 µM

## COc1ccc(Cl)c(NC(=O)C(C)(O)C(F)(F)F)c1 (stereo unspecified)
[4]
  NA: inactive

## CC(O)(C(=O)Nc1cccc(C(=O)c2ccccc2)c1)C(F)(F)F (stereo unspecified)
[3]
  EC50: 10 µM

## COC(=O)c1cccc(NC(=O)C(C)(O)C(F)(F)F)c1Cl (stereo unspecified)
[3]
  EC50: 13.8 µM

## C[C@@](O)(C(=O)Nc1ccc(C(=O)N2CCOCC2)cc1Cl)C(F)(F)F
[1]
  Control: 64%

## C[C@@](O)(C(=O)Nc1ccc(S(C)(=O)=O)cc1Cl)C(F)(F)F
[10]
  Control: 65%
